Assay results: ChEMBL document CHEMBL4049461, “Double-Winged 3-Hydroxypyrimidine-2,4-diones: Potent and Selective Inhibition against HIV-1 RNase H with Significant Antiviral Activity” (J Med Chem, 2017)

Experiments:
[1] = Inhibition of recombinant full length HIV1 reverse transcriptase RNase H domain using RNA/DNA duplex substrate HTS1 assessed as reduction in internal cleavage of RNA strand by fluoresence assay; design: species or system Human immunodeficiency virus 1
How it was run: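 Full-length HIV RT incubated with fluorescein/Dabcyl-labelled 18-mer RNA/DNA duplex HTS-1, which reports non-specific internal RNA cleavage, across a compound concentration series. Dose-response data fitted by nonlinear regression to logistic curves. IC50 given as mean ± SD from at least two independent experiments.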

[2] = Inhibition of recombinant full length HIV1 reverse transcriptase polymerase domain assessed as decrease in extension of 18 nucleotide DNA primer annealed to 100 nucleotide DNA template after 30 mins; design: species or system Human immunodeficiency virus 1
How it was run: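 20 nM RT, 40 nM 18-nt primer annealed to 100-nt DNA template, and 10 μM dNTPs in 50 mM Tris pH 7.8, 50 mM NaCl, 1% DMSO, with increasing compound concentrations. Reactions started with 6 mM MgCl2, run 30 min at 37 °C, and stopped with 100 mM EDTA.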

[3] = Inhibition of HIV integrase strand transfer activity expressed in Escherichia coli BL21 (DE3) using 5' biotin ATGTGGAAAATCTCTAGCA primer annealed with ACTGCTAGAGATTTTCCACAT 3' Cy5 template preincubated for 10 mins followed by primer/template addition measured after 30 mins by fluorescence assay; design: species or system Human immunodeficiency virus
How it was run: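 Integrase preincubated 10 min at 25 °C with compound (final 0.13–100 μM, duplicate) in 10 mM HEPES pH 7.5, 10% glycerol, 10 mM MnCl2, 1 mM DTT, 1 μM enzyme. Biotin/Cy5 oligo duplex added; 30 min at 37 °C; EDTA quench.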

[4] = tested on: Human immunodeficiency virus 1; test: Antiviral activity against HIV1 infected in CD4/CXCR4/CCR5 expressing human P4R5 cells assessed as inhibition of viral replication preincubated with cells for 24 hrs followed by viral infection measured after 48 hrs by beta-galactosidase reporter gene assay; format: functional; settings: Human immunodeficiency virus 1, P4/R5
How it was run: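 P4R5 indicator cells (CD4, CXCR4, CCR5; HIV LTR-driven β-galactosidase reporter) seeded 4 × 10³/well in DMEM/10% FBS with puromycin (1 μg/mL). Cells lysed, MUG substrate added, fluorescence β-galactosidase readout.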

[5] = Cytotoxicity against human P4R5 cells by MTS assay; format: cell-based

SMILES | IC50 [1] [µM] | IC50 [2] [µM] | IC50 [3] [µM] | EC50 [4] [µM] | CC50 [5] [µM]
O=C(Nc1ccc(-c2ccccc2)cc1)c1c(NCc2ccc(-c3ccccc3)cc2)[nH]c(=O)n(O)c1=O | 0.14 | > 10 | > 100 | > 20 | 
O=C(NCc1ccc(-c2ccccc2)cc1)c1c(NCc2ccccc2)[nH]c(=O)n(O)c1=O | 0.038 | > 10 | > 100 | > 20 | > 100
O=C(NCc1ccc(F)cc1)c1c(Nc2ccc(-c3ccccc3)cc2)[nH]c(=O)n(O)c1=O | 0.047 | > 10 | > 100 |  | 
O=C(Nc1cccc2ccccc12)c1c(NCc2ccccc2)[nH]c(=O)n(O)c1=O | 0.057 | > 10 | 21 | > 20 | > 100
O=C(NCc1cccc(F)c1)c1c(Nc2ccc(-c3ccccc3)cc2)[nH]c(=O)n(O)c1=O | 0.049 | > 10 | > 100 | 6.3 | > 100
O=C(Nc1ccc(F)cc1F)c1c(NCc2ccccc2)[nH]c(=O)n(O)c1=O | 0.079 | > 10 | 29 | > 20 | > 100
Cc1ccc(NC(=O)c2c(Nc3ccccc3)[nH]c(=O)n(O)c2=O)cc1 | 0.03 | > 10 | 2.6 | 4.5 | > 100
O=C(Nc1ccc(F)cc1)c1c(NCc2ccccc2)[nH]c(=O)n(O)c1=O | 0.019 | 10 | 71 | > 20 | > 100
O=C(NCc1cccc(Cl)c1F)c1c(Nc2ccc(-c3ccccc3)cc2)[nH]c(=O)n(O)c1=O | 0.059 | > 10 | > 100 |  | 
O=C(NCc1cc(F)ccc1F)c1c(Nc2ccc(-c3ccccc3)cc2)[nH]c(=O)n(O)c1=O | 0.05 | 9.5 | > 100 | 3.7 | > 100
O=C(Nc1ccccc1)c1c(NCc2ccccc2)[nH]c(=O)n(O)c1=O | 0.027 | > 10 | > 100 | 6.9 | 52
O=C(NCc1ccc(-c2ccccc2)cc1)c1c(NCc2ccc(-c3ccccc3)cc2)[nH]c(=O)n(O)c1=O | 0.11 | > 10 | > 100 | > 20 | > 100
O=C(Nc1ccccc1)c1c(Nc2ccccc2)[nH]c(=O)n(O)c1=O | 0.016 | > 10 | 1.5 | 6.6 | > 100
O=C(NCc1ccccc1)c1c(Nc2ccc(-c3ccccc3)cc2)[nH]c(=O)n(O)c1=O | 0.11 | > 10 | 23 |  | 
O=C(Nc1ccc(C(F)(F)F)cc1)c1c(Nc2ccccc2)[nH]c(=O)n(O)c1=O | 0.038 | 8.1 | 9.5 | 3.5 | > 100
O=C(Nc1ccccc1)c1c(NCc2ccc(-c3ccccc3)cc2)[nH]c(=O)n(O)c1=O | 0.047 | > 10 | > 100 | > 20 | 

SMILES | IC50 [1] [µM] | IC50 [2] [µM] | IC50 [3] [µM] | EC50 [4] [µM] | CC50 [5] [µM]
O=C(NCc1ccccc1)c1c(Nc2ccccc2)[nH]c(=O)n(O)c1=O | 0.056 | > 10 | 0.23 | 0.6 | > 100
O=C(NCc1ccc(F)cc1F)c1c(Nc2ccc(-c3ccccc3)cc2)[nH]c(=O)n(O)c1=O | 0.077 | 8.6 | > 100 | 1.5 | > 100
O=C(Nc1ccc(C(F)(F)F)cc1)c1c(NCc2ccccc2)[nH]c(=O)n(O)c1=O | 0.041 | > 10 | > 100 | > 20 | > 100
CCc1ccc(NC(=O)c2c(NCc3ccccc3)[nH]c(=O)n(O)c2=O)cc1 | 0.054 | 10 | > 100 | 8.5 | > 100
COc1cc2ccccc2cc1/C=N/NC(=O)c1cc(O)c(O)c(O)c1 | 0.2 | 0.5 |  |  | 
O=C(Nc1ccc(-c2ccccc2)cc1)c1c(NCc2ccccc2)[nH]c(=O)n(O)c1=O | 0.12 | > 10 | > 100 | 15 | 54
O=C(NCc1ccccc1)c1c(NCc2ccccc2)[nH]c(=O)n(O)c1=O | 0.032 | > 10 | 0.14 | 1.4 | > 100
COc1ccc(-c2ccc(NC(=O)c3c(Nc4ccc(-c5ccccc5)cc4)[nH]c(=O)n(O)c3=O)cc2)cc1 | 1.2 | 1.4 | > 100 |  | 
O=C(Nc1cccc2ccccc12)c1c(Nc2ccccc2)[nH]c(=O)n(O)c1=O | 0.018 | 7.7 | 3.2 | 11.4 | 76.8
O=C(Nc1ccc(-c2ccc(F)cc2)cc1)c1c(Nc2ccc(-c3ccccc3)cc2)[nH]c(=O)n(O)c1=O | 0.97 | 1.6 | > 100 |  | 
O=C(NCc1ccccc1)c1c(NCc2ccc(-c3ccccc3)cc2)[nH]c(=O)n(O)c1=O | 0.054 | > 10 | 1.6 | > 20 | 
O=C(Nc1ccc(F)cc1)c1c(Nc2ccccc2)[nH]c(=O)n(O)c1=O | 0.004 | > 10 | 3.1 | 6.1 | 58.4
O=C(NCc1ccccc1F)c1c(Nc2ccc(-c3ccccc3)cc2)[nH]c(=O)n(O)c1=O | 0.04 | > 10 | > 100 |  | 
O=C(Nc1ccc(-c2ccccc2)cc1)c1c(Nc2ccc(-c3ccccc3)cc2)[nH]c(=O)n(O)c1=O | 1 | 1.8 | > 100 |  | 
Cc1ccc(NC(=O)c2c(NCc3ccccc3)[nH]c(=O)n(O)c2=O)cc1 | 0.019 | 10 | 34 | 7.2 | 53
